One data set concerns the target hERG (KCNH2) (Homo sapiens, UniProt Q12809). Briefly: Inhibition of human ERG at 10 uM by cell-based electrophysiology assay.
The next data set concerns SW-620. Briefly: cells. The note with it: Homo sapiens, SW-620, 72 h.
The nature of data set [1]: Metabolic stability in human liver microsomes assessed as parent compound metabolism after 30 mins by LC-MS analysis. The data set is classed as ADME, Microsome. The note with it: read-out: Drug metabolism. In outline:
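Test compound at 10 μM with pooled mixed-gender human liver microsomes (1 mg/mL protein), NADPH 1 mM, UDPGA 2.5 mM and MgCl2 3 mM in 10 mM PBS at 37 °C for 0 and 30 min. Controls omit NADPH/UDPGA. Compound remaining measured by LC–MS; reported as percent of parent metabolized at 30 min.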

Data set [2] is described as follows: Metabolic stability in mouse liver microsomes assessed as parent compound metabolism after 30 mins by LC-MS analysis. The data set is classed as ADME, Microsome. The note with it: read-out: Drug metabolism. In outline: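 Male CD1 mouse liver microsomes (1 mg/mL protein) incubated with 10 μM compound plus NADPH 1 mM, UDPGA 2.5 mM and MgCl2 3 mM in 10 mM PBS at 37 °C for 0 and 30 min. NADPH/UDPGA-free controls included. LC–MS quantitation of remaining compound; reported as percent parent metabolized after 30 min.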

For another data set, the target named is T1, Aurora kinase A (Homo sapiens, UniProt O14965).
T1 sequence (O14965 whole entry): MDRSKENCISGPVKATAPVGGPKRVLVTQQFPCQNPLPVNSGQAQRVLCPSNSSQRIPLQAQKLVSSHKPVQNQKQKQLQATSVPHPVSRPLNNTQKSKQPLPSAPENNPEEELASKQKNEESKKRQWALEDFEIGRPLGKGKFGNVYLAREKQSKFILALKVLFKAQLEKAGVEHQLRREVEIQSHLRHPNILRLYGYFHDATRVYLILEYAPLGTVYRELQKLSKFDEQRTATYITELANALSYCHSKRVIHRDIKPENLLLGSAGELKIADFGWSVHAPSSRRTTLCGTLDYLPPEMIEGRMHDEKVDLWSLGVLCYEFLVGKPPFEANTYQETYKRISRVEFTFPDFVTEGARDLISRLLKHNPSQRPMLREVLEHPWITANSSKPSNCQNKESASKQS
Briefly: Inhibition of GST-tagged human Aurora A kinase expressed in baculovirus system.

SMILES strings stand for the structures.

Sequence of hERG (KCNH2) (Q12809 whole entry): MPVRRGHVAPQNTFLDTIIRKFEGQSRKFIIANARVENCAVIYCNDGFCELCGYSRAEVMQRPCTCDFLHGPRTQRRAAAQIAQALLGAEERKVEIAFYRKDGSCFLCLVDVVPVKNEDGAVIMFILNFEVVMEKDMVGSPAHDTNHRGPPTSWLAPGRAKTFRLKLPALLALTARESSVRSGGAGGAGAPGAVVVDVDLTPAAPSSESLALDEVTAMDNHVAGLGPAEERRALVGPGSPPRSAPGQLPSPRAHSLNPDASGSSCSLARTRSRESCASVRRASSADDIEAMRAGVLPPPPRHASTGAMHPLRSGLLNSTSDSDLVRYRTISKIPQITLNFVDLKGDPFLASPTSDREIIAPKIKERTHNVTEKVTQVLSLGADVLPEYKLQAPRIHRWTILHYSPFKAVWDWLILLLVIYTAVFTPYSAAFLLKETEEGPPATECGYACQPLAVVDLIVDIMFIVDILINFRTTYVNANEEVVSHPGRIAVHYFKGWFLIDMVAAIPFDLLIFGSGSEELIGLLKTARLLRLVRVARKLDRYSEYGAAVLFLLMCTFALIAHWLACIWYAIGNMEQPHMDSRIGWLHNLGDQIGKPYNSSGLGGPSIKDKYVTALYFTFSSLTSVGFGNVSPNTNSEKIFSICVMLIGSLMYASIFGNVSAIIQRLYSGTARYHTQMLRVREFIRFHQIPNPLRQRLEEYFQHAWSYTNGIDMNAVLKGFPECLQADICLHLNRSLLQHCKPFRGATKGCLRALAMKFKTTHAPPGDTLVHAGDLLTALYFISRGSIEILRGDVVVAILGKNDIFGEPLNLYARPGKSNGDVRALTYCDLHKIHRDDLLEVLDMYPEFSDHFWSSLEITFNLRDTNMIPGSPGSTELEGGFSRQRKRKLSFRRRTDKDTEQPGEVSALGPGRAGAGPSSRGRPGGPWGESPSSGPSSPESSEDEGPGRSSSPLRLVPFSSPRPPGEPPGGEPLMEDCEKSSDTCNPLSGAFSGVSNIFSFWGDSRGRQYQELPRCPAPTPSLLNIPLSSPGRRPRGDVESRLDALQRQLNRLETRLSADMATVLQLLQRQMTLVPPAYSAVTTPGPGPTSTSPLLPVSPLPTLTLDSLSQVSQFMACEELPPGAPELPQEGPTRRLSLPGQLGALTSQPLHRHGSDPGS

Regarding `Cc1cc(CN2CCN(c3c(Cl)cnc4[nH]c(-c5cnn(C(C)C)c5)nc34)CC2)no1`, at hERG (KCNH2), the inhibition at 10 µM came to 71%. It took 2220 nM to inhibit growth in the data set on SW-620 by half (GI50). Moreover, the metabolised at 0.5 h in data set [1] turned out to be 17%; in data set [2], 30%. This molecule registered an IC50 against Aurora kinase A of 35 nM.
For `Cc1cc(CN2CCN(c3c(Cl)cnc4nc(-c5cccc(CN6CCOCC6)c5)[nH]c34)CC2)no1` the same measures were 15%, 113 nM, 71%, 69% and 47 nM.
For `Cc1nc(CN2CCN(c3c(Cl)cnc4[nH]c(-c5cn(C)nc5C)nc34)CC2)no1`, the metabolised at 0.5 h in data set [1] was found to be 20%; in data set [2] it was 58%.
In the case of `Cc1cc(CN2CCN(c3c(Cl)cnc4nc(-c5ccnn5C)[nH]c34)CC2)no1`, in the data set with SW-620, halving of growth (GI50) required 3190 nM. The molecule also yielded an IC50 against Aurora kinase A of 147 nM.
`Cc1nn(C)cc1-c1nc2c(N3CCN(Cc4ncn(C)n4)CC3)c(Cl)cnc2[nH]1` yielded an inhibition at 10 µM against hERG (KCNH2) of 14%. In the data set on SW-620, this molecule had a GI50 of 3140 nM. Further, the metabolised at 0.5 h came out at 24% in data set [1] and 97% in data set [2]. Further, on Aurora kinase A, it took 93 nM to reach half-maximal inhibition (IC50).
Consider `Cc1cc(CN2CCN(c3c(Cl)cnc4nc(-c5ccc(N6CCN(C)CC6)cc5)[nH]c34)CC2)no1`, for which it took 570 nM to inhibit growth in the data set with SW-620 by half (GI50). Besides, the metabolised at 0.5 h in data set [1] turned out to be 89%; in data set [2] it was 25%.
`Cc1cc(CN2CCN(c3c(Cl)cnc4[nH]c(-c5cnn(CC(F)F)c5)nc34)CC2)no1` gave an inhibition at 10 µM against hERG (KCNH2) of 82%. The same molecule showed a GI50 in the data set with SW-620 of 1600 nM. Besides, the metabolised at 0.5 h in data set [1] was 0%; in data set [2], 12%. Also, at Aurora kinase A, half-maximal inhibition (IC50) required 45 nM.
`Cc1nn(C)cc1-c1nc2c(N3CCN(Cc4ncon4)CC3)c(Cl)cnc2[nH]1`: the metabolised at 0.5 h in data set [1] stood at 22%; in data set [2], 67%.
For `CC(=O)N1CCN(c2ccc(-c3nc4ncc(Br)c(N5CCN(Cc6cc(C)on6)CC5)c4[nH]3)cc2)CC1`, on hERG (KCNH2), the inhibition at 10 µM amounted to 92%. In the data set with SW-620, this molecule showed a GI50 of 758 nM. The values for the metabolised at 0.5 h in data set [1] and in data set [2] were 94% and 25%, respectively. 9 nM corresponded to half-maximal inhibition at Aurora kinase A (IC50).
In turn, `Cc1cc(CN2CCN(c3c(Cl)cnc4[nH]c(-c5cccc(OCCN(C)C)c5)nc34)CC2)no1` gave an inhibition at 10 µM at hERG (KCNH2) of 88%. Further, halving of growth in the data set on SW-620 (GI50) required 850 nM. For the same molecule, the metabolised at 0.5 h is 18% in data set [1] and 23% in data set [2]. Moreover, on Aurora kinase A, 130 nM corresponded to half-maximal inhibition (IC50).
In turn, `Cc1cc(CN2CCN(c3c(Cl)cnc4nc(-c5cc(C)on5)[nH]c34)CC2)no1` returned a GI50 in the data set with SW-620 of 1150 nM. This molecule also gave an IC50 against Aurora kinase A of 434 nM.
`CCN1CCN(c2ccc(-c3nc4c(N5CCN(Cc6cc(C)on6)CC5)c(Cl)cnc4[nH]3)cc2)CC1` showed an inhibition at 10 µM at hERG (KCNH2) of 68%. In the data set on SW-620, it took 461 nM to inhibit growth by half (GI50). Besides, the metabolised at 0.5 h in data set [1] is 72%; in data set [2], 37%. The molecule also showed an IC50 on Aurora kinase A of 6 nM.
For `Cc1cc(CN2CCN(c3c(Cl)cnc4[nH]c(-c5cn(C)nc5C5CC5)nc34)CC2)no1`, the metabolised at 0.5 h in data set [1] amounted to 64%; in data set [2] it was 80%. On Aurora kinase A, this molecule gave an IC50 of 4 nM.
In turn, `Cc1cc(CN2CCN(c3c(Cl)cnc4[nH]c(-c5ccc(N6CCN(C)CC6)cc5F)nc34)CC2)no1` showed an inhibition at 10 µM against hERG (KCNH2) of 81%. This molecule registered a GI50 in the data set on SW-620 of 7500 nM. Further, the metabolised at 0.5 h was found to be 99% in data set [1] and 65% in data set [2]. In addition, half-maximal inhibition on Aurora kinase A (IC50) required 87 nM.
In the same order, the values of `Cc1cc(CN2CCN(c3c(Cl)cnc4nc(-c5cccc(CN(C)C)c5)[nH]c34)CC2)no1` are 85%, 840 nM, 36%, 29% and 54 nM.
For `Cc1cc(CN2CCN(c3c(Cl)cnc4nc(-c5ccc(N6CCN(C)CC6)c(F)c5)[nH]c34)CC2)no1` the same measures were 37%, 380 nM, 68%, 20% and 11 nM.
For `CCn1cc(-c2nc3ncc(Cl)c(N4CCN(Cc5cc(C)on5)CC4)c3[nH]2)cn1` the same measures were 51%, 2180 nM, 22%, 16% and 41 nM.
At hERG (KCNH2), `COCCN1CCN(c2ccc(-c3nc4ncc(Br)c(N5CCN(Cc6cc(C)on6)CC5)c4[nH]3)cc2)CC1` registered an inhibition at 10 µM of 54%. The same molecule registered a GI50 in the data set with SW-620 of 1000 nM. Further, the figures for the metabolised at 0.5 h in data set [1] and in data set [2] were 69% and 66%, respectively. Further, on Aurora kinase A, half-maximal inhibition (IC50) was put at 12 nM.
Molecule `Cc1cc(CN2CCN(c3c(Br)cnc4nc(-c5nc(C)oc5C)[nH]c34)CC2)no1` had a GI50 in the data set with SW-620 of 4570 nM. The IC50 against Aurora kinase A was 2200 nM.
For `Cc1cc(CN2CCN(c3c(Br)cnc4nc(-c5csnn5)[nH]c34)CC2)no1` the same measures were 20000 nM and 600 nM.
For `Cc1cc(CN2CCN(c3c(Cl)cnc4[nH]c(-c5ccoc5)nc34)CC2)no1` the same measures were 6500 nM and 68 nM.
`Cc1nn(C)cc1-c1nc2ncc(Cl)c(N3CCN(Cc4nonc4C)CC3)c2[nH]1` had an inhibition at 10 µM against hERG (KCNH2) of 50%. The same molecule came in with a GI50 in the data set with SW-620 of 250 nM. Also, the metabolised at 0.5 h in data set [1] is 54%; in data set [2], 91%. For the same molecule, the IC50 against Aurora kinase A worked out at 6 nM.
As to `Cc1cc(CN2CCN(c3c(Cl)cnc4nc(-c5nccn5C)[nH]c34)CC2)no1`, the GI50 with SW-620 came to 16300 nM. In addition, half-maximal inhibition against Aurora kinase A (IC50) was put at 564 nM.
Take `Cc1cc(CN2CCN(c3c(Br)cnc4[nH]c(-c5ccc(N6CCOCC6)cc5)nc34)CC2)no1`: growth in the data set on SW-620 was halved (GI50) at 860 nM. For the same molecule, the metabolised at 0.5 h in data set [1] was 99%; in data set [2] it was 50%. The IC50 at Aurora kinase A was determined as 7 nM.
At hERG (KCNH2), `Cc1nn(C)cc1-c1nc2ncc(Cl)c(N3CCN(Cc4cnccn4)CC3)c2[nH]1` displayed an inhibition at 10 µM of 23%. The GI50 with SW-620 was 1090 nM. Also, the results for the metabolised at 0.5 h in data set [1] and in data set [2] were 76% and 99%, respectively. The IC50 on Aurora kinase A came to 27 nM.
For the molecule `Cc1cc(CN2CCN(c3c(Cl)cnc4nc(-c5ccn(C)n5)[nH]c34)CC2)no1`, the GI50 in the data set with SW-620 came out at 2600 nM. On Aurora kinase A, this molecule returned an IC50 of 118 nM.

The values are drawn from ChEMBL document CHEMBL2203264, “Optimization of imidazo[4,5-b]pyridine-based kinase inhibitors: identification of a dual FLT3/Aurora kinase inhibitor as an orally bioavailable preclinical development candidate for the treatment of acute myeloid leukemia” (J Med Chem, 2012).
